The source made the active and inactive calls.

Assay [1] relates to COLO 205. The experiment in a line: Cytotoxicity against human COLO205 cells assessed as growth inhibition after 72 hrs by MTT assay. The conditions noted are these: COLO 205, 72 h. It is filed as functional.
The test system of assay [2] is SF-268. Put plainly: Cytotoxicity against human SF268 cells assessed as growth inhibition after 72 hrs by MTT assay. It is filed as functional. Particulars: SF-268, 72 h. The essentials: (§1)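 NCI 60-cell-line panel screen. Compounds were tested at 5 concentrations in 10-fold dilution (10^-4 to 10^-8 M) across the full panel. GI50 was taken as the molar concentration giving 50% inhibition of net cell growth.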

Assay [3] deals with K562. Put plainly: Cytotoxicity against human K562 cells assessed as growth inhibition after 72 hrs by MTT assay. Particulars: K562, 72 h. It is filed as functional.
For assay [4], the system named is A498. Put plainly: Cytotoxicity against human A498 cells assessed as growth inhibition after 72 hrs by MTT assay. The assay is classed as functional. Particulars: A498, 72 h.
Assay [5] deals with T1, DNA topoisomerase 1 (Homo sapiens) (UniProt P11387).
T1 sequence (whole entry): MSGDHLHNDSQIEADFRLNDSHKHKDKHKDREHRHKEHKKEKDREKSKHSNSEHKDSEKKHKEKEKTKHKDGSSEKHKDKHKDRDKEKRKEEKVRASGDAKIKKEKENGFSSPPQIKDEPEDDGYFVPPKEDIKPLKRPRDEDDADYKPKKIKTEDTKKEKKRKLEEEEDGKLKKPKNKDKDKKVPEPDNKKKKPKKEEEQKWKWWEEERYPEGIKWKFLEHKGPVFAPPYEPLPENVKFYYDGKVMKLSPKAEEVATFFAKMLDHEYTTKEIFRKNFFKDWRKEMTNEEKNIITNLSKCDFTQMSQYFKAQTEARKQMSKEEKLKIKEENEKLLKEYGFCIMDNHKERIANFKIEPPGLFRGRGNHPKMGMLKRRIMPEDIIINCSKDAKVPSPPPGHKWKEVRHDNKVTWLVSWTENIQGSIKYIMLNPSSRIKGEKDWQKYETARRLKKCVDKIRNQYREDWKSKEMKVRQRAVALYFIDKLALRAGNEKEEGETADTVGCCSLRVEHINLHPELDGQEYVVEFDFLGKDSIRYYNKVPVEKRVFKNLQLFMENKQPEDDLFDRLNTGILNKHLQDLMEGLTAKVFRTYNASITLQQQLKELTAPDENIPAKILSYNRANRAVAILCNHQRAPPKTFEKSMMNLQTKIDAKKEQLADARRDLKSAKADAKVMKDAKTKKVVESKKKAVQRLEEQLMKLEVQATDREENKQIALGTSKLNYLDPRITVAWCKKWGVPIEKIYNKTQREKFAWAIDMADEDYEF
The experiment in a line: Inhibition of human DNA topoisomerase 1-mediated DNA single strand cleavage at 5 to 100 uM after 30 mins by agarose gel electrophoresis relative to untreated control. The essentials: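 Reactions were set up as for relaxation: human topoisomerase I, 0.250 µg pBR322, compound 5-100 µM, 37 °C for 30 min, stopped with SDS/proteinase K. Samples were run on 0.8% agarose containing 0.5 µg/mL ethidium bromide, then destained in water, so that cleaved/nicked DNA could be detected under UV.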

Assay [6] in a line: Binding affinity to DNA (unknown origin) at compound to DNA ratio 0.01 to 0.04 by linear dichroism method. The essentials: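 Linear dichroism spectra were recorded at different compound/DNA ratios in 10 mM phosphate buffer, pH 7.2.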
Assay [7] relates to Jurkat. Put plainly: Induction of apoptosis in human Jurkat cells assessed as mitochondrial membrane potential depolarization after 24 hrs by JC-1 staining-based flow cytometry. The assay is classed as functional, cell-based. Put shortly:
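After 24 h of treatment, Jurkat cells were resuspended in HBSS and stained with JC-1. Flow cytometry measured the percentage of cells with low potential (green monomer fluorescence). Mean ± SEM of 3 experiments.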

For assay [8], the system named is M14. Put plainly: Cytotoxicity against human M14 cells assessed as growth inhibition after 72 hrs by MTT assay. The assay is classed as functional. Particulars: M14, 72 h.
Assay [9] can be described thus: Cytotoxicity against human HCT116 cells assessed as growth inhibition after 72 hrs by MTT assay. It is filed as functional. The conditions noted are these: HCT-116, 72 h.
For assay [10], the system named is NCI-H226. The experiment in a line: Cytotoxicity against human NCI-H226 cells assessed as growth inhibition after 72 hrs by MTT assay. It is filed as functional. Particulars: NCI-H226, 72 h.
The test system of assay [11] is HT-29. Put plainly: Cytotoxicity against human HT-29 cells assessed as growth inhibition after 72 hrs by MTT assay. It is filed as functional. The conditions noted are these: HT-29, 72 h.
Assay [12] deals with HL-60(TB). Put plainly: Cytotoxicity against human HL-60(TB) cells assessed as growth inhibition after 72 hrs by […] assay. It is filed as functional. Particulars: HL-60, 72 h. The essentials: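 HL-60(TB) was tested within the NCI 60 human cancer cell line panel. Compounds that met the NCI single-dose activity criteria were retested on the full panel at 5 concentrations in 10-fold dilutions (10-4–10-8 M). GI50 is the molar concentration giving 50% inhibition of net cell growth; TGI was also reported.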

Assay [13] concerns HOP-62. Put plainly: Cytotoxicity against human HOP62 cells assessed as growth inhibition after 72 hrs by MTT assay. The assay is classed as functional. The conditions noted are these: HOP-62, 72 h.
The subject of assay [14] is KM12. The experiment in a line: Cytotoxicity against human KM12 cells assessed as growth inhibition after 72 hrs by MTT assay. The assay is classed as functional. The conditions noted are these: KM12, 72 h.
The test system of assay [15] is SF-539. Put plainly: Cytotoxicity against human SF539 cells assessed as growth inhibition after 72 hrs by MTT assay. It is filed as functional. Particulars: SF-539, 72 h. The essentials: as §1
Assay [16] deals with TK-10. Put plainly: Cytotoxicity against human TK10 cells assessed as growth inhibition after 72 hrs by MTT assay. It is filed as functional. Particulars: TK-10, 72 h. Put shortly: as §1
Assay [17] deals with Jurkat. The experiment in a line: Induction of apoptosis in human Jurkat cells assessed as loss of plasma membrane asymmetry at 250 to 500 nM after 24 hrs by annexin V-FITC/propidium iodide staining-based flow cytofluorimetric analysis. The assay is classed as functional, cell-based. Put shortly: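 Jurkat cells were incubated with 250 or 500 nM compound for 6 h or 24 h. They were then double-stained with Annexin V-FITC and propidium iodide and analysed by flow cytometry (488 nm excitation; emission 525 and 585 nm). Mean ± SEM of 3 experiments.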

Assay [18] has as its system LoVo. Put plainly: Anticlonogenic activity against human LoVo cells assessed as inhibition of colony formation of cells incubated for 24 hrs followed by compound washout measured after 1 to 2 weeks by crystal violet staining-based assay. The assay is classed as functional, cell-based. The essentials: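 LoVo cells were plated at 1000 per well in six-well plates and exposed to compound at different concentrations for 24 h. Medium was then replaced, with fresh medium every 2–3 days, until colonies formed (1–2 weeks). Colony number is given as a percentage of untreated cells (100%), as mean ± SEM of 3 independent experiments.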

Assay [19] deals with Jurkat. Put plainly: Induction of apoptosis in human Jurkat cells assessed as lysosomal dysfunction at 250 to 500 nM after 24 hrs by acridine orange staining-based flow cytometry relative to control. It is filed as functional, cell-based. Put shortly: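 Jurkat cells were treated for 24 h at two concentrations, then stained with acridine orange. Flow cytometry (488 nm excitation, FL3 emission) scored red fluorescence of intact lysosomes. Mean ± SEM of at least 3 experiments, compared with control.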

Assay [20] can be described thus: Cytotoxicity against human NCI-ADR-RES cells assessed as growth inhibition after 72 hrs by MTT assay. The assay is classed as functional.
Assay [21] relates to LOX IMVI. Put plainly: Cytotoxicity against human LOXIMVI cells assessed as growth inhibition after 72 hrs by MTT assay. The assay is classed as functional.
Assay [22] has as its system Malme-3M. Put plainly: Cytotoxicity against human MALME-3M cells assessed as growth inhibition after 72 hrs by MTT assay. The assay is classed as functional.
The nature of assay [23]: Cytotoxicity against human PC3 cells assessed as growth inhibition after 72 hrs by MTT assay. The assay is classed as functional. Particulars: PC-3, 72 h. The essentials:
as §1

`COc1ccc2c(c1)nnc1c3cccnc3[nH]c21`: the GI50 in assay [1] worked out at 1130 nM; in [2] it was 730 nM; in assay [3] it was 220 nM; in assay [4], 8000 nM; in assay [8] it was 1070 nM; in assay [9] it was 210 nM. The GI50 in [10] is 2620 nM; in assay [11], 750 nM; in [12] it was 160 nM; in assay [13] it was 5470 nM; in [14], 1220 nM; in assay [15] it was 640 nM. The GI50 worked out at 4520 nM in [16], 1790 nM in assay [20], 760 nM in assay [21] and 1060 nM in [22]. Besides, the result in [5], in [6] and in assay [17] was Active. For the same molecule, the Activity result in [7] was “Dose-dependent effect”. In [18], the inhibition result was “Dose-dependent effect”. In addition, in assay [19], the result was inactive.
For `O=Nc1c2cccnc2n2nnc3ccc(Cl)cc3c12`, the GI50 in assay [1] came to 1000 nM; in assay [2], 1210 nM; in [3] it was 130 nM; in [4], 1910 nM; in assay [8], 1190 nM; in assay [9] it was 190 nM. Further, the GI50 in assay [10] was found to be 2190 nM; in [11], 910 nM; in assay [12], 300 nM; in [23], 740 nM; in [13], 1440 nM; in assay [14] it was 910 nM. In addition, the GI50 amounted to 1890 nM in assay [15]; 940 nM in assay [16]; 430 nM in assay [20]; 1030 nM in [21]; 1220 nM in assay [22].
`COc1cc2nnc3c4cccnc4[nH]c3c2cc1OC`: the GI50 in [1] was determined as 2960 nM; in [2], 540 nM; in assay [3], 330 nM; in assay [4] it was 2740 nM; in assay [8] it was 1790 nM; in assay [9], 130 nM. The GI50 is 1940 nM in assay [10]; 1340 nM in assay [11]; 190 nM in assay [12]; 1490 nM in assay [23]; 2260 nM in assay [13]; 1910 nM in assay [14]. In addition, the GI50 in assay [15] turned out to be 1730 nM; in assay [16], 2380 nM; in assay [21], 1410 nM; in assay [22], 2280 nM.
As for `COc1ccc2c(c1)nnn1c3ncccc3c(N=O)c21`, the GI50 is 680 nM in assay [1]; 470 nM in assay [2]; 110 nM in assay [3]; 1270 nM in [4]; 1570 nM in assay [8]; 60 nM in assay [9]. The GI50 in [10] came out at 4140 nM; in assay [11] it was 620 nM; in assay [12], 43 nM; in assay [13], 7510 nM; in assay [14], 1030 nM; in assay [15], 470 nM. Further, the GI50 amounted to 5080 nM in assay [16], 1420 nM in assay [20], 800 nM in assay [21] and 770 nM in assay [22]. For the same molecule, the result in [5] and in [17] was Active. Besides, the outcome in [6] and in assay [19] was inactive. Also, the Activity entry in [7] was “Dose-dependent effect”. The inhibition result in assay [18] was “Dose-dependent effect”.
Take `COc1cc2nnn3c4ncccc4c(N=O)c3c2cc1OC`: the GI50 is 5260 nM in [1]; 490 nM in [2]; 210 nM in assay [3]; 15800 nM in [4]; 1710 nM in assay [8]; 61 nM in [9]. In addition, the GI50 is 3700 nM in [10]; 790 nM in assay [11]; 40 nM in [12]; 2360 nM in assay [23]; 1900 nM in assay [13]; 1380 nM in [14]. In addition, the GI50 in [15] stood at 1820 nM; in [16] it was 5260 nM; in [20] it was 380 nM; in assay [21] it was 920 nM; in [22] it was 2890 nM. The outcome in assay [5] and in [17] was Active. Further, the outcome in assay [6] and in assay [19] was inactive. Besides, the Activity result in assay [7] was “Dose-dependent effect”. For the same molecule, the inhibition entry in [18] is “Dose-dependent effect”.

Values taken from ChEMBL document CHEMBL3351507, “11H-Pyrido[3',2':4,5]pyrrolo[3,2-c]cinnoline and pyrido[3',2':4,5]pyrrolo[1,2-c][1,2,3]benzotriazine: two new ring systems with antitumor activity” (2014).
